From ChEMBL document CHEMBL1158155, “Novel hexacyclic camptothecin derivatives. Part 1: synthesis and cytotoxicity of camptothecins with an A-ring fused 1,3-oxazine ring” (Bioorg Med Chem Lett, 2008)

How the values were obtained:
Type in all cases: functional, cell-based
KB = experiment: Cytotoxicity against human KB cells after 4 days by MTT assay; conditions: 96 h
In short: (§1)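 Panel of nine human cancer lines tested in parallel: BXPC-3 (pancreatic), NCI-446 (lung), MCF-7 (breast), HEPG-2 (liver), A549 (lung), A2780 (ovarian), Bel7402 (liver), HT-29 (colon), and KB (epidermoid carcinoma of nasopharynx). Cells were exposed for 4 days of incubation, viability was read by MTT, and values were expressed as the doses required for the response.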

[1] = Cytotoxicity against human NCI446 cells after 4 days by MTT assay; conditions: NCI446, 96 h; in short: as §1
A549 = experiment: Cytotoxicity against human A549 cells after 4 days by MTT assay; conditions: A549, 96 h; in short: as §1
A2780 = experiment: Cytotoxicity against human A2780 cells after 4 days by MTT assay; conditions: A2780, 96 h; in short: as §1
BXPC-3 = experiment: Cytotoxicity against human BXPC3 cells after 4 days by MTT assay; conditions: BXPC-3, 96 h; in short: as §1
Bel-7402 = experiment: Cytotoxicity against human BEL-7402 cells after 4 days by MTT assay; conditions: Bel-7402, 96 h; in short: as §1
HT-29 = experiment: Cytotoxicity against human HT29 cells after 4 days by MTT assay; conditions: HT-29, 96 h; in short: as §1
HepG2 = experiment: Cytotoxicity against human HepG2 cells after 4 days by MTT assay; conditions: HepG2, 96 h; in short: as §1
MCF7 = experiment: Cytotoxicity against human MCF7 cells after 4 days by MTT assay; conditions: MCF7, 96 h; in short: as §1

| Structure (SMILES) | IC50 (KB) | IC50 [1] | IC50 (A549) | IC50 (A2780) | IC50 (BXPC-3) | IC50 (Bel-7402) | IC50 (HT-29) | IC50 (HepG2) | IC50 (MCF7) |
| --- | --- | --- | --- | --- | --- | --- | --- | --- | --- |
| CCCN1COc2ccc3nc4c(cc3c2C1)Cn1c-4cc2c(c1=O)COC(=O)[C@]2(O)CC | 670 nM | 3900 nM | 110 nM | 90 nM | 150 nM | 1430 nM | 180 nM | 10 nM |  |
| CCN1COc2ccc3nc4c(cc3c2C1)Cn1c-4cc2c(c1=O)COC(=O)[C@]2(O)CC | 120 nM | 230 nM | 160 nM | 120 nM | 190 nM | 810 nM | 140 nM | 50 nM | 210 nM |
| CC[C@@]1(O)C(=O)OCc2c1cc1n(c2=O)Cc2cc3c4c(ccc3nc2-1)OCN(Cc1ccc(OC)cc1)C4 | 80 nM | 56800 nM | 30 nM | 17600 nM | 1240 nM | 9580 nM | 1680 nM | 1470 nM |  |
| CC[C@@]1(O)C(=O)OCc2c1cc1n(c2=O)Cc2cc3c4c(ccc3nc2-1)OCN(Cc1ccccc1)C4 | 40 nM | 6230 nM | 80 nM | 910 nM | 210 nM | 1580 nM | 100 nM | 110 nM | 1600 nM |
| CC[C@@]1(O)C(=O)OCc2c1cc1n(c2=O)Cc2cc3c4c(ccc3nc2-1)OCN(c1ccccc1C)C4 | 60 nM | 1140 nM | 1210 nM | 4260 nM | 530 nM | 6000 nM | 220 nM | 180 nM |  |
| CC[C@@]1(O)C(=O)OCc2c1cc1n(c2=O)Cc2cc3c4c(ccc3nc2-1)OCN(c1cccc(C)c1)C4 | 40 nM | 7030 nM | 420 nM | 850 nM | 580 nM | 5430 nM | 340 nM | 930 nM |  |
| CC[C@@]1(O)C(=O)OCc2c1cc1n(c2=O)Cc2cc3c4c(ccc3nc2-1)OCN(c1ccc(C)cc1)C4 | 340 nM | 9390 nM | 570 nM | 2160 nM | 2050 nM | 3860 nM | 530 nM |  | 1640 nM |
| CC[C@@]1(O)C(=O)OCc2c1cc1n(c2=O)Cc2cc3c4c(ccc3nc2-1)OCN(c1ccccc1OC)C4 | 290 nM |  | 720 nM | 2990 nM | 3340 nM | 2230 nM | 310 nM | 130 nM | 1400 nM |
| CC[C@@]1(O)C(=O)OCc2c1cc1n(c2=O)Cc2cc3c4c(ccc3nc2-1)OCN(c1ccc(F)cc1F)C4 | 660 nM |  | 390 nM | 2070 nM | 1570 nM | 4700 nM | 620 nM | 550 nM | 4480 nM |
| CC[C@@]1(O)C(=O)OCc2c1cc1n(c2=O)Cc2cc3c4c(ccc3nc2-1)OCN(c1ccccc1Cl)C4 | 330 nM | 19200 nM | 450 nM | 4100 nM | 890 nM | 15200 nM | 1050 nM |  | 2000 nM |
| CC[C@@]1(O)C(=O)OCc2c1cc1n(c2=O)Cc2cc3c4c(ccc3nc2-1)OCN(c1ccc(Cl)cc1)C4 | 230 nM |  | 310 nM | 820 nM | 510 nM | 16300 nM | 210 nM | 170 nM | 5000 nM |
| CC[C@@]1(O)C(=O)OCc2c1cc1n(c2=O)Cc2cc3c4c(ccc3nc2-1)OCN(c1ccc(F)c(F)c1F)C4 | 280 nM |  | 280 nM | 1070 nM | 120 nM | 13100 nM | 620 nM |  | 2590 nM |
| CC[C@@]1(O)C(=O)OCc2c1cc1n(c2=O)Cc2cc3c4c(ccc3nc2-1)OCN(c1ccc(F)c(Cl)c1)C4 | 620 nM |  | 560 nM | 3100 nM | 920 nM | 3060 nM | 1130 nM | 180 nM | 9510 nM |
| CC[C@@]1(O)C(=O)OCc2c1cc1n(c2=O)Cc2cc3c4c(ccc3nc2-1)OCN(Cc1ccc(F)cc1)C4 | 60 nM | 43200 nM | 120 nM | 11600 nM | 1730 nM | 5220 nM | 1190 nM | 140 nM | 650 nM |
| CC[C@@]1(O)C(=O)OCc2c1cc1n(c2=O)Cc2cc3c4c(ccc3nc2-1)OCN(C)C4 | 670 nM | 37300 nM | 410 nM | 530 nM | 480 nM | 1670 nM | 690 nM | 640 nM | 4520 nM |
| CCCCN1COc2ccc3nc4c(cc3c2C1)Cn1c-4cc2c(c1=O)COC(=O)[C@]2(O)CC | 90 nM | 10100 nM | 200 nM | 3190 nM | 970 nM | 4010 nM | 130 nM | 350 nM | 550 nM |
| CC[C@@]1(O)C(=O)OCc2c1cc1n(c2=O)Cc2cc3c4c(ccc3nc2-1)OCN(c1ccc(OC)cc1)C4 | 230 nM | 14400 nM | 270 nM | 1120 nM | 420 nM | 4990 nM | 310 nM | 120 nM |  |
| CC[C@@]1(O)C(=O)OCc2c1cc1n(c2=O)Cc2cc3c4c(ccc3nc2-1)OCN(c1ccccc1)C4 | 670 nM |  | 770 nM | 3430 nM | 190 nM | 7130 nM | 480 nM | 30 nM | 2750 nM |
| CC[C@@]1(O)C(=O)OCc2c1cc1n(c2=O)Cc2cc3ccccc3nc2-1 [CAMPTOTHECIN] | 3 nM | 3280 nM | 10 nM | 200 nM | 240 nM | 170 nM | 90 nM | 130 nM | 200 nM |
| CC[C@@]1(O)C(=O)OCc2c1cc1n(c2=O)Cc2cc3c(CN(C)C)c(O)ccc3nc2-1 [TOPOTECAN] | 220 nM | 10100 nM | 220 nM | 3350 nM | 620 nM | 3130 nM | 880 nM |  | 1200 nM |
